Screens (PubChem)
ALR inh: blocks human ALR sulfhydryl oxidase activity | 290,000 compounds, 3.8% hits | inhibition, % (concentration not given with the values) | purified ALR, DTT oxidation, H2O2 HRP-luminol luminescence;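 active means mean replicate inhibition above about 79%, with every replicate also reaching it, limit read from the data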
Target sequence (P55789 whole entry, looked up): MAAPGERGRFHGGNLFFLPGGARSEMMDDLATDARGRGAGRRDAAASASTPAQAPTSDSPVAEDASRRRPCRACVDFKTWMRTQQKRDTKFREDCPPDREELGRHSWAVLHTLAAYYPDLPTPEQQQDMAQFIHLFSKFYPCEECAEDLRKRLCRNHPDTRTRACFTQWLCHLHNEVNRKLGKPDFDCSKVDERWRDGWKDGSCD
CAL PDZ FP-1: CAL PDZ (human) peptide binding inhibition. inhibition, % at 24.9 µM. purified CAL PDZ, TMR-peptide fluorescence polarization, 1 h. 300,000 compounds, 0.92% hits. AID 602252;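 active means mean inhibition of at least 30% with at least half of replicates also reaching 30%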
CAL PDZ FP-2: human CAL PDZ-peptide interaction inhibition | AID 504414 | inhibition, % at 20 µM | 330,000 compounds, 0.02% hits | purified CAL PDZ, TMR-peptide fluorescence polarization, 1 h;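 active means highest replicate inhibition of at least 40%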
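Read-out basis: mP drop reported as inhibition | Assay system: Tagged CAL PDZ protein CerCALP, purified | Benchmarks: Unlabelled peptide for full inhibition, DMSO wells as neutral | Schedule: 1 h incubation at room temperature before polarization reading | Buffer or medium: Sodium phosphate/NaCl buffer pH 7.4 with TCEP, IgG, Thesit | Doses: Single point, 20 µM | Measured by: Fluorescence polarization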
DYRK1A inh: blocks rat Dyrk1A kinase activity | Q63470 | ADP-Glo luminescence, NFATc1 peptide | 310,000 compounds, 0.43% hits | inhibition, % at 12.5 µM; in the data active means inhibition above about 50%
Rtt109 Vps75: inhibitors of Candida albicans Rtt109/Vps75 histone acetyltransferase. Q5AAJ8. purified Rtt109/Vps75, ThioGlo CoA-SH fluorescence, 4 h. inhibition, % at 34.9 µM. 330,000 compounds, 0.16% hits. AID 540336;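 active means inhibition of at least 50% in every replicate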
Target sequence (Q5AAJ8 whole entry, looked up): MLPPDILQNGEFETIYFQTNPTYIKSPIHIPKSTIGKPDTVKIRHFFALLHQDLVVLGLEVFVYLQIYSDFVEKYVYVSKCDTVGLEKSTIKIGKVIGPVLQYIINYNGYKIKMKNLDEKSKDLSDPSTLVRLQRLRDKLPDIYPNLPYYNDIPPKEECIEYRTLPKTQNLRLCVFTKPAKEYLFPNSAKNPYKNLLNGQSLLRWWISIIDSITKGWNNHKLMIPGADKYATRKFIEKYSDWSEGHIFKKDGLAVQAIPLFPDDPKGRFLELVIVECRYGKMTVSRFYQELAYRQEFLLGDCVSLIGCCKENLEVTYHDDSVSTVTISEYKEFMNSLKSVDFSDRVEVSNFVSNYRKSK
Each line names hits and unclear results; the compound was inactive in the other large screens. A selection: hits, their analogues and other compounds. The true share with any hit is near 4.3%.

COc1cc([N+](=O)[O-])ccc1NC(=O)/C=C/C(=O)O	CAL PDZ FP-1 71 (no result: ALR inh, Rtt109 Vps75)
CC1CN=C(N(Cc2ccccc2)C(=O)Nc2ccccc2)S1 (stereo not drawn)	none
CC1(C)CC(=O)C2=C(C1)N(Cc1ccco1)C(=O)C2(NC(=O)c1ccc(Cl)cc1Cl)C(F)(F)F (stereo not drawn)	ALR inh 98 (no result: CAL PDZ FP-1)
CN(C)c1ccc(/C=C2/NC(=O)NC2=O)cc1	ALR inh 99.4
NS(=O)(=O)c1cccc(NC(=O)COC(=O)Cc2ccc(S(=O)(=O)N3CCOCC3)s2)c1	none (no result: ALR inh)
COc1cccc(/C=N/n2c(-c3n[nH]c4c3CCC4)n[nH]c2=S)c1O	ALR inh 97.0
Cc1ccc(SCC(=O)NC2CCCCCC2)cc1	none
COc1ccc(C2SCC(=O)N2c2ccc(F)cc2)cc1 (stereo not drawn)	ALR inh 98.8
CC(=O)n1cc(-c2ccncc2)c2ccccc21	DYRK1A inh 69 (no result: ALR inh, CAL PDZ FP-1)
Cc1noc(C)c1COC(=O)CCN1c2ccccc2Sc2ccccc21	ALR inh 92.7
CCOc1ccc(NC(=O)NC2CCCc3ccccc32)cc1 (stereo not drawn)	none
O=C(Cn1nnc(-c2ccccc2F)n1)OCC(=O)c1ccccc1	ALR inh 93.3 (no result: CAL PDZ FP-2)
O=C(Nc1ccc(CSc2ccccc2)cc1)c1ccco1	CAL PDZ FP-1 63
Cc1cc(C)nc(SCc2csc(-c3ccccc3)n2)n1	ALR inh 98.8
O=C(NCc1ccccn1)c1ccc2c(c1)N(Cc1ccccc1)CCS2	ALR inh 98.1
C/C(=N\NC(=O)CNC(=O)c1ccccc1F)c1ccco1	none
CN(C)c1ccc(/C=N/NC(=O)c2ccc3c(c2)OCCO3)cc1	ALR inh 98
O=C(Nc1ccc(Nc2ccccc2)cc1)C(Cl)(Cl)Cl	ALR inh 95
CCN(CC)CCNC(=O)c1[nH]c2ccc(OCc3ccccc3)cc2c1C	none
C=CCN(c1ccccc1)S(=O)(=O)c1ccc2c(c1)N(C(C)=O)CCO2	none
O=C(c1ccccc1)N1CCN=C1SCc1ccc([N+](=O)[O-])cc1	ALR inh 98.7
Cc1cc(C)cc(NC(=O)c2ccc(CSc3nnnn3C)cc2)c1	none
COC(=O)CSc1nc2sc3c(c2c(=O)n1-c1ccccc1)CCN(C)C3	ALR inh 100 (no result: CAL PDZ FP-2)
O=C1OC(c2ccccc2)/C(=C(/O)c2ccc(Cl)cc2)C1=O (stereo not drawn)	ALR inh 98.5
COc1ccc(/C=C2\Oc3cc(OCC(=O)N4CCC(C(=O)O)CC4)ccc3C2=O)c(OC)c1OC	ALR inh 91
Cc1ccc(-c2nc3cnccn3c2Nc2ccccc2)o1	ALR inh 98.2
Cc1ncc(CO)c(CNc2ccc(Oc3ccccc3)cc2)c1O	ALR inh 98
O=C(NC1CCCC1)c1cc2nc(-c3ccco3)cc(C(F)(F)F)n2n1	ALR inh 88
O=C(NCCOCCNC(=O)OCc1ccccc1)OCc1ccccc1	none (no result: CAL PDZ FP-1)
OC(CNCCC1C=Nc2ccccc21)Cn1c2ccc(Cl)cc2c2cc(Cl)ccc21 (stereo not drawn)	none (no result: CAL PDZ FP-1)
NC1=NC[C@H](Cc2ccc(O)cc2)N1CC1CCCCC1	ALR inh 90
COc1ccc(NC2c3ccccc3C(=O)N2c2cccnc2)cc1 (stereo not drawn)	ALR inh 88
Cc1cc(C)cc(NC(=O)C2CCN(C(=O)[C@@H]3Cc4ccccc4CN3)CC2)c1	CAL PDZ FP-1 42
CCC(C)[C@H](NC(=O)N1CC(=O)Nc2ccccc21)C(=O)N[C@@H](Cc1c[nH]c2ccccc12)C(=O)O (stereo partly drawn)	none
COc1ccc(CN2C(=O)c3cccnc3C2=O)cc1S(=O)(=O)NC1CCCCC1	none (no result: DYRK1A inh)
O=C(N/N=C/c1ccccc1OCc1ccccc1)c1cccs1	none
Clc1nc(NCCc2ccccc2)c2cn[nH]c2n1	none (no result: ALR inh, DYRK1A inh)
COc1ccc(-c2ccc3c(c2)C2CC3CCN2C(=O)C2CCCCC2)cc1 (stereo not drawn)	none (no result: ALR inh, DYRK1A inh)
CCN(CC)CCCN(Cc1cc2cc3c(cc2[nH]c1=O)OCO3)C(=S)Nc1ccccc1	none
O=C1CCCN1CCCNC(=S)Nc1ccc(Nc2ccccc2)cc1	ALR inh 99
O=C1Nc2ccccc2C1(O)C/C(=N/O)c1ccccc1 (stereo not drawn)	none (no result: Rtt109 Vps75)
Cc1ccccc1OCCC(=O)Nc1ccccc1C(=O)N1CCCCC1	none (no result: CAL PDZ FP-1)
Cc1ccc(N2C(=O)CSC2c2cccs2)cc1 (stereo not drawn)	ALR inh 98.9 (no result: CAL PDZ FP-1)
O=C(c1ccc([N+](=O)[O-])cc1)N1CCN=C1SCc1ccccc1	none (no result: ALR inh)
O=C(NNc1nc2c(F)cccc2s1)C1=COCCO1	ALR inh 99.6 (no result: DYRK1A inh)
CSc1ncccc1C(=O)OCC(=O)NC1CCC(C)CC1 (stereo not drawn)	none
O=C(Nc1cccnc1)c1ccc(Br)s1	none (no result: CAL PDZ FP-2)
CC(C)C[C@@H]1CN=C(N)N1C[C@@H]1CCCN1C[C@H](C)N1C[C@@H](Cc2ccccc2)N(CCc2ccc(Cl)c(Cl)c2)C1=N	Rtt109 Vps75 75
Cn1nc(-c2ccccc2)cc1NC(=O)c1cccs1	none (no result: CAL PDZ FP-1)
Oc1ccc(/C=C/c2ccnc3ccccc23)cc1	none
CC1=CC(=O)C(C(C)=Nc2ccccc2Cl)C(=O)O1 (stereo not drawn)	none
CN1CC(=O)N(CC(=O)Nc2cc(Cl)cc(Cl)c2)C1=O	none
O=C(O)c1ccccc1C(=O)Nc1ccc(Nc2ccc([N+](=O)[O-])cc2[N+](=O)[O-])cc1	ALR inh 96 (no result: Rtt109 Vps75)
CCOC(=O)c1ccc(NC(=O)CC2C(=O)OCCN2CC)cc1 (stereo not drawn)	none
Cc1cc(C)n(CC(=O)c2cccc(N)c2)n1	none
Cc1ccc(S(=O)(=O)N2CCCCC2)cc1NC(=O)CSc1ncn[nH]1	none (no result: CAL PDZ FP-1)
COCCNc1nc2nonc2nc1N(C)Cc1cccc2cnccc12	none
COc1ccc(C)cc1NC(=O)Cn1c(=O)oc2ccccc21	CAL PDZ FP-1 56.1
C=CCNC(=O)CSc1nc2sc3c(c2c(=O)n1CCCOC)CCC3	ALR inh 81
CS(=O)(=O)c1cccc(S(=O)(=O)N2CCCCCC2)c1	none
Cc1csc(SCC(=O)NCCc2ccc(Cl)cc2Cl)n1	none
N#Cc1nc(/C=C/c2ccccc2)oc1NCCCN1CCOCC1	CAL PDZ FP-1 36
CCCCc1ccc(C2C(C#N)=C(N)SC(N)=C2C#N)s1	ALR inh 98 (no result: CAL PDZ FP-1, CAL PDZ FP-2, DYRK1A inh, Rtt109 Vps75)
CC(=O)Oc1ccccc1C1=NN(C(=O)/C=C/c2ccccc2)C(c2ccccc2)C1 (stereo not drawn)	none (no result: ALR inh)
O=C(NCc1cccnc1)c1ccc(Cn2c(=S)[nH]c3ccc(Br)cc3c2=O)cc1	CAL PDZ FP-1 active
COc1ccc(C2SCC(=O)N2c2ccc(OC)cc2)cc1 (stereo not drawn)	none
COc1ccccc1C(=O)NNS(=O)(=O)c1ccc(F)cc1	none
O=C1CC(=O)N(c2ccccc2)N1c1ccccc1	ALR inh 97.2
CCC(c1nnc(SC(C)C(=O)NC2CC2)n1-c1ccc(OC)cc1)N(C)C (stereo not drawn)	CAL PDZ FP-1 68 (no result: DYRK1A inh)
